Experimental data: ChEMBL document CHEMBL4673191, “A scaffold hopping strategy to generate new aryl-2-amino pyrimidine MRSA biofilm inhibitors” (RSC Med Chem, 2021)
Active and inactive are the calls of the source. The rule behind the calls is not given here.

Legend:
Staphylococcus aureus [1] = assay: Antibiofilm activity against preformed methicillin-resistant Staphylococcus aureus ATCC 43300 assessed as dispersion of biofilm at 100 uM incubated for 24 hrs by crystal violet staining based assay; type: functional, organism-based
Summary of the method: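 Overnight culture in TSB + 2.0% glucose subcultured to OD600 0.01 in TSBG; 100 µL per well of PVC plates, static 37 °C for 24 h to form biofilm. After washing, compound in medium added for a further 24 h at 37 °C; medium-only control. Washed, 0.1% crystal violet 30 min, ethanol-solubilized, OD540 with no-biofilm background subtracted. Duplicates, ≥2 repeats.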

Klebsiella pneumoniae [2] = assay: Antibacterial activity against Klebsiella pneumoniae B9 assessed as reduction in bacterial growth incubated for 16 hrs by broth microdilution assay; type: functional
Summary of the method: (§1)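 Bacteria grown 4–6 h in CAMHB, subcultured to 5 x 10⁵ CFU/mL in fresh CAMHB. Compound added from 100 mM DMSO stock, then 2-fold serial dilution in microtiter plate; untreated and media-only wells as controls. Stationary incubation at 37 °C for 16 h, then OD₆₀₀ read. MIC taken as lowest concentration giving 90% growth inhibition vs untreated. Duplicate, repeated at least twice.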

Acinetobacter baumannii [3] = assay: Potentiation of colistin-induced antibacterial activty against Acinetobacter baumannii ATCC 4106 assessed as colistin MIC at 60 uM incubated for 16 hrs by broth microdilution assay (reference value: 1024 microg/ml); type: functional
Summary of the method: (§2)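 Cultures grown 4–6 h in CAMHB, diluted to 5 x 10⁵ CFU/mL. Compound added to aliquots from 100 mM DMSO stock; one aliquot left undosed for colistin MIC alone. Colistin serially diluted 2-fold in the compound-dosed suspension; compound-alone wells kept. Stationary, 37 °C, 16 h, then OD₆₀₀. Colistin MIC = lowest concentration giving 90% growth inhibition vs untreated. Duplicate, at least twice.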

Staphylococcus aureus [4] = assay: Inhibition of biofilm formation in methicillin-resistant Staphylococcus aureus ATCC 43300 incubated for 24 hrs by crystal violet staining based assay; type: functional, organism-based; conditions: ATCC 43300, 24 h
Summary of the method: (§3)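 Overnight culture subcultured to OD600 0.01 in TSB with 2.0% (w/v) glucose; compound diluted in this medium, 100 µL per well of PVC plates, static incubation 24 h at 37 °C. Wells washed with water, stained with 0.1% crystal violet 30 min at ambient temperature, stain solubilized in ethanol, OD540 read minus no-biofilm background. Duplicates, at least two separate repeats.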

Acinetobacter baumannii [5] = assay: Antibacterial activity against Acinetobacter baumannii ATCC 4106 assessed as reduction in bacterial growth incubated for 16 hrs by broth microdilution assay; type: functional; summary of the method: as §1
Staphylococcus aureus [6] = assay: Inhibition of biofilm formation in methicillin-resistant Staphylococcus aureus ATCC 43300 at 200 uM incubated for 24 hrs by crystal violet staining based assay relative to control; type: functional; summary of the method: as §3
Staphylococcus aureus [7] = assay: Inhibition of biofilm formation in methicillin-resistant Staphylococcus aureus BAA-44 incubated for 24 hrs by crystal violet staining based assay; type: functional, organism-based; conditions: BAA-44, 24 h; summary of the method: as §3
Staphylococcus aureus [8] = assay: Antibacterial activity against methicillin-resistant Staphylococcus aureus ATCC 43300 assessed as inhibition of planktonic bacterial growth at IC50 incubated for 24 hrs by colony counter analysis; type: functional
Summary of the method: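 MRSA 43300 grown overnight in TSB with 2.0% glucose (TSBG), inoculated into fresh TSBG at OD600 0.01, compound added to 3 mL tube cultures; untreated control. Shaken at 37 °C; samples at 2, 4, 6, 8, 24 h serially diluted in TSBG, plated on nutrient agar, incubated overnight at 37 °C, colonies counted. Duplicates, at least two separate repeats.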

Staphylococcus aureus [9] = assay: Inhibition of biofilm formation in methicillin-resistant Staphylococcus aureus ATCC 33591 incubated for 24 hrs by crystal violet staining based assay; type: functional, organism-based; conditions: ATCC 33591, 24 h; summary of the method: as §3
Staphylococcus aureus [10] = assay: Inhibition of biofilm formation in methicillin-resistant Staphylococcus aureus ATCC 6538 incubated for 24 hrs by crystal violet staining based assay; type: functional, organism-based; conditions: ATCC 6538, 24 h; summary of the method: as §3
[11] = Hemolytic activity against sheep blood assessed as blood cell lysis at 200 uM incubated for 1 hr by UV-visible spectrophotometry; type: ADME, tissue-based, Ovis aries; conditions: sheep blood cells, read-out: Activity
Summary of the method: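 Defibrinated sheep blood centrifuged, washed and resuspended in PBS three times, then diluted 10-fold. Compound added from DMSO stock; 1% Triton X as 100% lysis and PBS as zero lysis. Shaken at 200 rpm, 37 °C, 1 h, then centrifuged. Supernatant diluted 40-fold in water and absorbance read at 540 nm.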

Klebsiella pneumoniae [12] = assay: Potentiation of colistin-induced antibacterial activty against Klebsiella pneumoniae B9 assessed as fractional inhibitory concentration index incubated for 16 hrs in presence of colistin by checkerboard assay; type: functional
Summary of the method: (§4)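 Checkerboard in CAMHB inoculated with K. pneumoniae at 5 x 10⁵ CFU/mL. Compound serially diluted 2-fold down rows and colistin across columns, starting each at 2x top concentration; one row and one column give single-agent MICs.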

Klebsiella pneumoniae [13] = assay: Effect on lipid A substitution pattern of lipopolysaccharide in Klebsiella pneumoniae B9 by mass spectrometry; type: functional
Klebsiella pneumoniae [14] = assay: Potentiation of colistin-induced antibacterial activity against Klebsiella pneumoniae B9 assessed as colistin MIC at 60 uM incubated for 16 hrs by broth microdilution assay (reference value: 512 ug/ml); type: functional; summary of the method: as §2
Klebsiella pneumoniae [15] = assay: Potentiation of colistin-induced antibacterial activty against Klebsiella pneumoniae B9 assessed as fold reduction in colistin MIC at 60 uM incubated for 16 hrs by broth microdilution assay; type: functional; summary of the method: as §2
Klebsiella pneumoniae [16] = assay: Potentiation of colistin-induced antibacterial activty against Klebsiella pneumoniae A5 assessed as fractional inhibitory concentration index incubated for 16 hrs in presence of colistin by checkerboard assay; type: functional; summary of the method: as §4
Klebsiella pneumoniae [17] = assay: Potentiation of colistin-induced antibacterial activty against Klebsiella pneumoniae F2210219mcr-1 assessed as fractional inhibitory concentration index incubated for 16 hrs in presence of colistin by checkerboard assay; type: functional; summary of the method: as §4

Cl.Nc1nccc(-c2ccc(NC(=O)c3cc(F)cc(F)c3)cc2)n1
Activity (Staphylococcus aureus [1]): inactive
MIC (Klebsiella pneumoniae [2]): ≥ 200 µM
MIC (Acinetobacter baumannii [3]): > 64 µg/mL
IC50 (Staphylococcus aureus [4]): > 200 µM
MIC (Acinetobacter baumannii [5]): ≥ 200 µM
inhibition at 200 µM (Staphylococcus aureus [6]): > 50%

CCCCCCCCCC(=O)NCCCc1cnc(N)nc1
IC50 (Staphylococcus aureus [7]): 72 µM

Cl.Nc1nccc(-c2cccc(NC(=O)c3cc(Cl)cc(Cl)c3)c2)n1
Activity (Staphylococcus aureus [8]): inactive
Activity (Staphylococcus aureus [1]): inactive
IC50 (Staphylococcus aureus [9]): 26.6 µM
MIC (Klebsiella pneumoniae [2]): ≥ 200 µM
IC50 (Staphylococcus aureus [7]): 29.5 µM
MIC (Acinetobacter baumannii [3]): > 64 µg/mL
IC50 (Staphylococcus aureus [10]): 24.9 µM
IC50 (Staphylococcus aureus [4]): 26.4 µM
MIC (Acinetobacter baumannii [5]): ≥ 200 µM
hemolysis at 1 h, 200 µM [11]: 5%
inhibition at 200 µM (Staphylococcus aureus [6]): > 50%

Cl.Nc1ncc(-c2ccccc2NC(=O)c2cc(Cl)cc(Cl)c2)cn1
Activity (Staphylococcus aureus [1]): inactive
MIC (Klebsiella pneumoniae [2]): ≥ 200 µM
MIC (Acinetobacter baumannii [3]): > 64 µg/mL
IC50 (Staphylococcus aureus [4]): > 100 µM
MIC (Acinetobacter baumannii [5]): ≥ 200 µM
inhibition at 200 µM (Staphylococcus aureus [6]): > 50%

Cl.Nc1nccc(-c2ccccc2NC(=O)c2cc(Cl)cc(Cl)c2)n1
Activity (Staphylococcus aureus [1]): inactive
MIC (Klebsiella pneumoniae [2]): ≥ 200 µM
MIC (Acinetobacter baumannii [3]): > 64 µg/mL
IC50 (Staphylococcus aureus [4]): > 50 µM
MIC (Acinetobacter baumannii [5]): ≥ 200 µM
inhibition at 200 µM (Staphylococcus aureus [6]): > 50%

Cl.Nc1nccc(-c2ccc(NC(=O)c3cc(Cl)cc(Cl)c3)cc2)n1
Activity (Staphylococcus aureus [1]): inactive
MIC (Klebsiella pneumoniae [2]): ≥ 200 µM
MIC (Acinetobacter baumannii [3]): > 64 µg/mL
IC50 (Staphylococcus aureus [4]): 41 µM
MIC (Acinetobacter baumannii [5]): ≥ 200 µM
inhibition at 200 µM (Staphylococcus aureus [6]): > 50%

Cl.Nc1ncc(-c2cccc(NC(=O)c3cc(F)cc(F)c3)c2)cn1
Activity (Staphylococcus aureus [1]): inactive
MIC (Klebsiella pneumoniae [2]): ≥ 200 µM
MIC (Acinetobacter baumannii [3]): > 64 µg/mL
IC50 (Staphylococcus aureus [4]): > 200 µM
MIC (Acinetobacter baumannii [5]): ≥ 200 µM
inhibition at 200 µM (Staphylococcus aureus [6]): > 50%

Cl.Nc1nccc(-c2ccc(NC(=O)c3cc(Br)cc(Br)c3)cc2)n1
Activity (Staphylococcus aureus [1]): inactive
MIC (Klebsiella pneumoniae [2]): ≥ 200 µM
MIC (Acinetobacter baumannii [3]): > 64 µg/mL
IC50 (Staphylococcus aureus [4]): > 50 µM
MIC (Acinetobacter baumannii [5]): ≥ 200 µM
inhibition at 200 µM (Staphylococcus aureus [6]): > 50%

Cl.Nc1nccc(-c2cccc(NC(=O)c3cc(Br)cc(Br)c3)c2)n1
Activity (Staphylococcus aureus [8]): inactive
fractional inhibitory concentration index (FICI) (Klebsiella pneumoniae [12]): <=0.09
Activity (Staphylococcus aureus [1]): inactive
IC50 (Staphylococcus aureus [9]): 20.2 µM
MIC (Klebsiella pneumoniae [2]): ≥ 200 µM
Activity (Klebsiella pneumoniae [13]): inactive
IC50 (Staphylococcus aureus [7]): 14.1 µM
MIC (Acinetobacter baumannii [3]): > 64 µg/mL
MIC (Klebsiella pneumoniae [14]): 16 µg/mL
IC50 (Staphylococcus aureus [10]): 15.6 µM
fold change (FC) (Klebsiella pneumoniae [15]): 32
IC50 (Staphylococcus aureus [4]): 17.4 µM
MIC (Acinetobacter baumannii [5]): ≥ 200 µM
hemolysis at 1 h, 200 µM [11]: 3.4%
fractional inhibitory concentration index (FICI) (Klebsiella pneumoniae [16]): <=0.31
fractional inhibitory concentration index (FICI) (Klebsiella pneumoniae [17]): <=0.19
inhibition at 200 µM (Staphylococcus aureus [6]): > 50%

Cl.Nc1ncc(-c2ccc(NC(=O)c3cc(Br)cc(Br)c3)cc2)cn1
Activity (Staphylococcus aureus [1]): inactive
MIC (Klebsiella pneumoniae [2]): ≥ 200 µM
MIC (Acinetobacter baumannii [3]): > 64 µg/mL
IC50 (Staphylococcus aureus [4]): > 100 µM
MIC (Acinetobacter baumannii [5]): ≥ 200 µM
inhibition at 200 µM (Staphylococcus aureus [6]): > 50%

Cl.Nc1ncc(-c2cccc(NC(=O)c3cc(Br)cc(Br)c3)c2)cn1
Activity (Staphylococcus aureus [1]): inactive
MIC (Klebsiella pneumoniae [2]): ≥ 200 µM
MIC (Acinetobacter baumannii [3]): > 64 µg/mL
IC50 (Staphylococcus aureus [4]): 43 µM
MIC (Acinetobacter baumannii [5]): ≥ 200 µM
inhibition at 200 µM (Staphylococcus aureus [6]): > 50%

Cl.Nc1nccc(-c2ccccc2NC(=O)c2cc(Br)cc(Br)c2)n1
Activity (Staphylococcus aureus [1]): inactive
MIC (Klebsiella pneumoniae [2]): ≥ 200 µM
MIC (Acinetobacter baumannii [3]): > 64 µg/mL
IC50 (Staphylococcus aureus [4]): > 200 µM
MIC (Acinetobacter baumannii [5]): ≥ 200 µM
inhibition at 200 µM (Staphylococcus aureus [6]): > 50%

Cl.Nc1nccc(-c2ccccc2NC(=O)c2cc(F)cc(F)c2)n1
Activity (Staphylococcus aureus [1]): inactive
MIC (Klebsiella pneumoniae [2]): ≥ 200 µM
MIC (Acinetobacter baumannii [3]): > 64 µg/mL
IC50 (Staphylococcus aureus [4]): > 200 µM
MIC (Acinetobacter baumannii [5]): ≥ 200 µM
inhibition at 200 µM (Staphylococcus aureus [6]): > 50%

Cl.Nc1ncc(-c2cccc(NC(=O)c3cc(Cl)cc(Cl)c3)c2)cn1
Activity (Staphylococcus aureus [1]): inactive
MIC (Klebsiella pneumoniae [2]): ≥ 200 µM
MIC (Acinetobacter baumannii [3]): > 64 µg/mL
IC50 (Staphylococcus aureus [4]): > 200 µM
MIC (Acinetobacter baumannii [5]): ≥ 200 µM
inhibition at 200 µM (Staphylococcus aureus [6]): > 50%

Nc1nccc(-c2cccc(NC(=O)c3cc(Cl)cc(Br)c3)c2)n1
MIC (Staphylococcus aureus [8]): > 200 µM
IC50 (Staphylococcus aureus [4]): 27.6 µM

Cl.Nc1ncc(-c2ccccc2NC(=O)c2cc(Br)cc(Br)c2)cn1
Activity (Staphylococcus aureus [1]): inactive
MIC (Klebsiella pneumoniae [2]): ≥ 200 µM
MIC (Acinetobacter baumannii [3]): > 64 µg/mL
IC50 (Staphylococcus aureus [4]): 69 µM
MIC (Acinetobacter baumannii [5]): ≥ 200 µM
inhibition at 200 µM (Staphylococcus aureus [6]): > 50%

Cl.Nc1ncc(-c2ccccc2NC(=O)c2cc(F)cc(F)c2)cn1
Activity (Staphylococcus aureus [1]): inactive
MIC (Klebsiella pneumoniae [2]): ≥ 200 µM
MIC (Acinetobacter baumannii [3]): > 64 µg/mL
IC50 (Staphylococcus aureus [4]): > 200 µM
MIC (Acinetobacter baumannii [5]): ≥ 200 µM
inhibition at 200 µM (Staphylococcus aureus [6]): > 50%

Cl.Nc1ncc(-c2ccc(NC(=O)c3cc(F)cc(F)c3)cc2)cn1
Activity (Staphylococcus aureus [1]): inactive
MIC (Klebsiella pneumoniae [2]): ≥ 200 µM
MIC (Acinetobacter baumannii [3]): > 64 µg/mL
IC50 (Staphylococcus aureus [4]): > 200 µM
MIC (Acinetobacter baumannii [5]): ≥ 200 µM
inhibition at 200 µM (Staphylococcus aureus [6]): > 50%

Cl.Nc1ncc(-c2ccc(NC(=O)c3cc(Cl)cc(Cl)c3)cc2)cn1
Activity (Staphylococcus aureus [1]): inactive
MIC (Klebsiella pneumoniae [2]): ≥ 200 µM
MIC (Acinetobacter baumannii [3]): > 64 µg/mL
IC50 (Staphylococcus aureus [4]): > 200 µM
MIC (Acinetobacter baumannii [5]): ≥ 200 µM
inhibition at 200 µM (Staphylococcus aureus [6]): > 50%

Cl.Nc1nccc(-c2cccc(NC(=O)c3cc(F)cc(F)c3)c2)n1
Activity (Staphylococcus aureus [1]): inactive
MIC (Klebsiella pneumoniae [2]): ≥ 200 µM
MIC (Acinetobacter baumannii [3]): > 64 µg/mL
IC50 (Staphylococcus aureus [4]): > 200 µM
MIC (Acinetobacter baumannii [5]): ≥ 200 µM
inhibition at 200 µM (Staphylococcus aureus [6]): > 50%
